Source: PubChem
NR3A LBD binder – modulators (binders) of human NR3A ligand-binding domain; NR3A LBD differential scanning fluorimetry, Tm shift; 0% = protein alone, 100% = glycine-bound protein; Tm shift relative to glycine control, % at 25 µM; 340,000 tested, 2.5% active;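 active means melting temperature shift of at least 10% of the positive control shift, at one fixed dose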
PAFAH2 FP inh – PAFAH2 (human) inhibition. inhibition, % at 3.39 µM. Q99487. recombinant PAFAH2, FP-rhodamine activity probe, fluorescence polarization. 340,000 tested, 0.99% active;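 active means inhibition above the mean over all tested compounds plus 3 SD, cut at about 30% in these data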;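 further: inhibitors block probe labeling of enzyme so polarization drops; 0% = enzyme with DMSO and 100% = wells lacking PAFAH2 protein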
pPAFAH FP inh – pPAFAH (human) enzyme inhibition; Q13093; recombinant pPAFAH, FP-rhodamine probe fluorescence polarization; inhibition, % at 3.39 µM; 330,000 tested, 1.5% active; AID 463082;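 active means inhibition above the mean inhibition across the screen plus 3 SD, cut at about 25% in these data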;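 further: inhibitors block binding of the rhodamine activity-based probe so polarization drops; 0% = enzyme with DMSO and 100% = wells lacking pPAFAH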
Target sequence (Q13093 whole entry, looked up): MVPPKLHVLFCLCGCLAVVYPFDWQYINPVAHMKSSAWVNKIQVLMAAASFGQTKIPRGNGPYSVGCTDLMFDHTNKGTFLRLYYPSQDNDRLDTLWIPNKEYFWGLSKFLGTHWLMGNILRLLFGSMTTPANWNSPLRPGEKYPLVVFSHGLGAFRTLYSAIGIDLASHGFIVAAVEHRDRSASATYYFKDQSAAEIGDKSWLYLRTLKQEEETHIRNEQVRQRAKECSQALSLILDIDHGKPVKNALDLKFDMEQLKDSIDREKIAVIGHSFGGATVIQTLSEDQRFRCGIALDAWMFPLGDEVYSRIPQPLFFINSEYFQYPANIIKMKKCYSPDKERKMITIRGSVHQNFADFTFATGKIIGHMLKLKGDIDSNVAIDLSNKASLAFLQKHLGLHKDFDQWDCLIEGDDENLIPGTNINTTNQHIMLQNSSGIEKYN
PAFAH1B2 inh – blocks human PAF acetylhydrolase 1b catalytic subunit 2; P68402; recombinant PAFAH1B2, FP-rhodamine activity probe, fluorescence polarization; inhibition, % at 3.39 µM; 340,000 tested, 1.2% active; AID 492953;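 active means inhibition above the mean of all tested compounds plus 3 SD, cut at about 24% in these data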;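 further: 0% = enzyme with DMSO and 100% = wells lacking PAFAH1B2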
Target sequence (P68402 whole entry, looked up): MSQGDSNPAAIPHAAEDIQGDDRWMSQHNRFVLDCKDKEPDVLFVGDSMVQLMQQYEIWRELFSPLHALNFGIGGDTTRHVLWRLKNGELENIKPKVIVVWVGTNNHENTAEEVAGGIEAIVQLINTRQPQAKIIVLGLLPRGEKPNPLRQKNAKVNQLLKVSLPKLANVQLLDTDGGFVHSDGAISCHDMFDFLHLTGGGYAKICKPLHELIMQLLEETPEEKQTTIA
UCH37 DUB inh – blocks the human deubiquitinase UCH37 | purified proteasome/UCH37, Ub-AMC cleavage fluorescence | Q9Y5K5 | AID 588478 | 330,000 tested, 0.33% active | inhibition, % (no concentration beside the values);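 active means mean inhibition over replicate wells above about 20%, limit read from the data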;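 further: 0% = compound-free wells with enzyme and 100% = wells lacking proteasome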
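Test system – human UCH37 enzyme supplied as purified proteasome complex · Incubation – 30 min preincubation with enzyme, 25 min cleavage at room temperature · Detection – AMC fluorescence from Ub-AMC cleavage, excitation 355 nm, emission 460 nm · Benchmarks – no-proteasome wells (full inhibition) and compound-free wells (no inhibition)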
PAFAH1B3 inh – inhibitors of human PAFAH1B3 | AID 492972 | inhibition, % at 3.39 µM | 340,000 tested, 0.28% active | recombinant PAFAH1B3, FP-rhodamine probe, fluorescence polarization;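 active means inhibition above the screen-wide average of all tested compounds plus 3 SD, cut at about 25% in these data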;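 further: 0% = enzyme with DMSO only and 100% = wells lacking PAFAH1B3 protein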
* marks the source's active call; other numbers are inactive results. Sampled rows, rich in hits. Any-hit rate of the full collection: about 4.8%.

Screening Cc1ccc(Cl)c(OC(=O)c2ccc(N3CCOCC3)c([N+](=O)[O-])c2)c1 returned NR3A LBD binder 22.1*, PAFAH2 FP inh -1.1, pPAFAH FP inh 10.7, PAFAH1B2 inh -1.8, UCH37 DUB inh 5.2 and PAFAH1B3 inh 4.1.
For O=C(/C=C/c1ccccc1)Nc1ccc(NC(=O)c2cccs2)cc1 the results were NR3A LBD binder 29.2*, PAFAH2 FP inh -4.7, pPAFAH FP inh 5.9, PAFAH1B2 inh 5.1, UCH37 DUB inh 3.3 and PAFAH1B3 inh 3.6.
`O=C(Nc1ccc(C(=O)N2CCCCC2)cc1)c1cccs1` gave NR3A LBD binder -1.2, PAFAH2 FP inh 4.4, pPAFAH FP inh 2.9, PAFAH1B2 inh 3.1, UCH37 DUB inh 3.2 and PAFAH1B3 inh 4.7.
For CN(C)S(=O)(=O)c1ccc2nc(NC(=O)c3cccs3)sc2c1 the results were NR3A LBD binder 2.5, PAFAH2 FP inh 2.6, pPAFAH FP inh 4.3, PAFAH1B2 inh -1.6, UCH37 DUB inh 4.9 and PAFAH1B3 inh 2.2.
Screening O=C(Nc1cccc([N+](=O)[O-])c1)c1ccc2ccccc2c1O returned NR3A LBD binder 25.6*, PAFAH2 FP inh 11.2, pPAFAH FP inh 12.6, PAFAH1B2 inh 2.0, UCH37 DUB inh 2.3 and PAFAH1B3 inh 11.7.
`CC(=NO)C(CN(C)C)=NO` gave UCH37 DUB inh 1.0.
For CC(C)(C)c1ccc(OCC(=O)N/N=C/c2cc(Br)ccc2OC(=O)c2ccco2)cc1 the results were NR3A LBD binder 22.8*, PAFAH2 FP inh 0.3, pPAFAH FP inh 2.1, PAFAH1B2 inh 8.7 and PAFAH1B3 inh 5.1.
`CCOc1c(OC(C)=O)ccc(/C=C2\N=C(SCC)SC2=O)c1[N+](=O)[O-]` gave NR3A LBD binder 14.2*, PAFAH2 FP inh 11.9, pPAFAH FP inh 11.4, PAFAH1B2 inh 8.9, UCH37 DUB inh 5.9 and PAFAH1B3 inh 14.8.
Screening Nc1nonc1-n1nnc(C(=O)NN=Cc2cccc(F)c2)c1CN1CCCC1 returned UCH37 DUB inh 0.5.
For C=CCNC(=S)NN=Cc1cn(C)c2ccccc12 the results were UCH37 DUB inh 6.6.
`CC(C)(C)c1nc2scc(-c3ccc(Br)cc3)c2c(=O)o1` gave NR3A LBD binder -0.1, PAFAH2 FP inh 5.2, pPAFAH FP inh 0.7, PAFAH1B2 inh 0.4, UCH37 DUB inh -0.8 and PAFAH1B3 inh 11.0.
For COC(=O)CSc1nnc(SCc2ccccc2)s1 the results were NR3A LBD binder 1.6, PAFAH2 FP inh 2.0, pPAFAH FP inh 4.0, PAFAH1B2 inh 9.3, UCH37 DUB inh 1.6 and PAFAH1B3 inh 5.0.
CC(=NNC(=O)c1cc(-c2ccc(C)s2)[nH]n1)c1ccncc1 was read as UCH37 DUB inh 2.0.
`COc1cc2c(cc1OC)C(COc1ccc(F)cc1)NCC2` (centres undefined) gave NR3A LBD binder 270.6*, PAFAH2 FP inh -2.0, pPAFAH FP inh 0.8, PAFAH1B2 inh -3.0, UCH37 DUB inh 4.6 and PAFAH1B3 inh 1.6.
Screening Cc1cc(C=NNC(=O)C(O)(c2ccccc2)c2ccccc2)c(C)n1-c1cccc(C(=O)O)c1 returned UCH37 DUB inh 4.8.
For Fc1ccccc1N1CCN(Cc2nc(-c3ccc(Cl)cc3Cl)no2)CC1 the results were NR3A LBD binder 20.1*, PAFAH2 FP inh -0.5, pPAFAH FP inh 1.6, PAFAH1B2 inh -2.9, UCH37 DUB inh -0.1 and PAFAH1B3 inh 4.7.
`CC(C)N(C(=S)NCc1ccccc1)c1ccccc1` gave NR3A LBD binder -2.4, PAFAH2 FP inh 4.1, pPAFAH FP inh -4.5, PAFAH1B2 inh 28.7*, UCH37 DUB inh 0.6 and PAFAH1B3 inh 7.0.
CCOc1ccc(NC(=O)CC2C(=O)N(c3ccc(OC)cc3)C(=S)N2Cc2ccccn2)cc1 (centres undefined) was read as NR3A LBD binder 4.1, PAFAH2 FP inh 2.3, pPAFAH FP inh 9.2, PAFAH1B2 inh -0.2, UCH37 DUB inh 0.8 and PAFAH1B3 inh 9.3.
C(=NNc1nc(N2CCCC2)nc(N2CCCC2)n1)c1ccccc1OCc1ccccc1 was read as UCH37 DUB inh 5.7.
For O=c1cc(-c2ccc(O)cc2)oc2c1ccc1ccccc12 the results were NR3A LBD binder 0.2, PAFAH2 FP inh 3.2, pPAFAH FP inh -0.4, PAFAH1B2 inh -5.4, UCH37 DUB inh 8.8 and PAFAH1B3 inh -5.6.
`CCC1(CC)NC(=O)N(CC(=O)Nc2sc3c(c2C(N)=O)CCC3)C1=O` gave NR3A LBD binder -5.6, PAFAH2 FP inh 16.1, pPAFAH FP inh 28.0*, PAFAH1B2 inh 2.5, UCH37 DUB inh 2.1 and PAFAH1B3 inh 3.2.
Screening Cc1cccc(NS(=O)(=O)c2ccc(C(=O)N3CC(C)OC(C)C3)cc2)c1C (centres undefined) returned NR3A LBD binder -0.1, PAFAH2 FP inh 3.9, pPAFAH FP inh 28.6*, PAFAH1B2 inh 3.4, UCH37 DUB inh -1.8 and PAFAH1B3 inh 9.0.
Screening Cc1cccc(C=Nn2c(COc3ccccc3)n[nH]c2=S)c1 returned UCH37 DUB inh 2.3.
Screening CNc1oc(C)nc1S(=O)(=O)c1ccccc1 returned NR3A LBD binder 15.0*, PAFAH2 FP inh -2.7, pPAFAH FP inh -2.3, PAFAH1B2 inh 3.6, UCH37 DUB inh -6.0 and PAFAH1B3 inh 1.9.
CC(C)c1c(C(=O)N/N=C/c2cccc3ccccc23)nnn1-c1nonc1N was read as NR3A LBD binder 31.8*, PAFAH2 FP inh -15.5, pPAFAH FP inh -3.4, PAFAH1B2 inh -2.5 and PAFAH1B3 inh 2.5.
For C=CCn1c(N)cc(=O)nc1SC(C)C(=O)Nc1ccc(C(=O)OCC)cc1 (centres undefined) the results were NR3A LBD binder 14.5*, PAFAH2 FP inh -2.8, pPAFAH FP inh -4.2, PAFAH1B2 inh -3.6, UCH37 DUB inh 2.0 and PAFAH1B3 inh 17.0.
COc1cccc(CN(C)C(=O)c2cc(S(=O)(=O)NC3CCCCC3)ccc2C)c1 was read as NR3A LBD binder -1.0, PAFAH2 FP inh 9.7, pPAFAH FP inh 33.5*, PAFAH1B2 inh 7.4, UCH37 DUB inh 0.3 and PAFAH1B3 inh -0.8.
`Cn1ncc2c(Nc3ccc(Br)cc3)nc(Nc3ccc(Br)cc3)nc21` gave PAFAH2 FP inh -21.5, pPAFAH FP inh -16.3, PAFAH1B2 inh -4.9 and PAFAH1B3 inh 2.3.
Screening COc1ccc(/C(N)=N/OC(=O)CSc2ccc(C)cc2)cc1OC returned NR3A LBD binder 0.3, PAFAH2 FP inh 4.6, pPAFAH FP inh 4.7, PAFAH1B2 inh 63.5*, UCH37 DUB inh 4.2 and PAFAH1B3 inh 1.0.
For COC(=O)NN=C1CCCc2c(C)cc(C)cc21 the results were UCH37 DUB inh 1.0.
`Cc1ccc(C=NNC(=O)c2nnn(-c3nonc3N)c2CSc2ccc(Cl)cc2)o1` gave UCH37 DUB inh -11.3.
`S=C(Nc1ccccc1)Nc1ccc2cn[nH]c2c1` gave NR3A LBD binder 8.8, PAFAH2 FP inh -2.8, pPAFAH FP inh 5.3, PAFAH1B2 inh 4.3 and PAFAH1B3 inh 7.8.
